Insulin prom up – insulin promoter activators in MIN6 cells, imaging, high-content screening, mouse beta cells; z-score at 5 µM; actives 0.3% (n = 190,000); AID 1625, 2009; MIN6 insulin promoter-GFP reporter; hits give high values;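 active = z-score above 3 at 5 µM with at least 500 cells counted in the well; inconclusive = wells under 500 cells, flagged as cytotoxic or low count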
KCC2 mod – KCC2 cotransporter modulators, thallium flux, primary screen, cell-based, HEK293 KCC2, FluoZin-2 fluorescence, MLSMR | Solute carrier family 12 member 5 (Homo sapiens), Q9H2X9 | KCC2 cells, thallium flux FluoZin-2 fluorescence | B-score of Tl+ flux slope (higher = more flux/activation; lower = inhibition) at 10 µM | actives 2.2% (n = 190,000) | AID 1456, 2008;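 active = thallium flux slope and its plate-corrected score both differing from the plate sample mean at a set confidence after two filtering rounds, in either direction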;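 also: slope of fluorescence scaled to starting intensity during 10 to 20 s after thallium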
Target sequence (Q9H2X9 whole entry, looked up): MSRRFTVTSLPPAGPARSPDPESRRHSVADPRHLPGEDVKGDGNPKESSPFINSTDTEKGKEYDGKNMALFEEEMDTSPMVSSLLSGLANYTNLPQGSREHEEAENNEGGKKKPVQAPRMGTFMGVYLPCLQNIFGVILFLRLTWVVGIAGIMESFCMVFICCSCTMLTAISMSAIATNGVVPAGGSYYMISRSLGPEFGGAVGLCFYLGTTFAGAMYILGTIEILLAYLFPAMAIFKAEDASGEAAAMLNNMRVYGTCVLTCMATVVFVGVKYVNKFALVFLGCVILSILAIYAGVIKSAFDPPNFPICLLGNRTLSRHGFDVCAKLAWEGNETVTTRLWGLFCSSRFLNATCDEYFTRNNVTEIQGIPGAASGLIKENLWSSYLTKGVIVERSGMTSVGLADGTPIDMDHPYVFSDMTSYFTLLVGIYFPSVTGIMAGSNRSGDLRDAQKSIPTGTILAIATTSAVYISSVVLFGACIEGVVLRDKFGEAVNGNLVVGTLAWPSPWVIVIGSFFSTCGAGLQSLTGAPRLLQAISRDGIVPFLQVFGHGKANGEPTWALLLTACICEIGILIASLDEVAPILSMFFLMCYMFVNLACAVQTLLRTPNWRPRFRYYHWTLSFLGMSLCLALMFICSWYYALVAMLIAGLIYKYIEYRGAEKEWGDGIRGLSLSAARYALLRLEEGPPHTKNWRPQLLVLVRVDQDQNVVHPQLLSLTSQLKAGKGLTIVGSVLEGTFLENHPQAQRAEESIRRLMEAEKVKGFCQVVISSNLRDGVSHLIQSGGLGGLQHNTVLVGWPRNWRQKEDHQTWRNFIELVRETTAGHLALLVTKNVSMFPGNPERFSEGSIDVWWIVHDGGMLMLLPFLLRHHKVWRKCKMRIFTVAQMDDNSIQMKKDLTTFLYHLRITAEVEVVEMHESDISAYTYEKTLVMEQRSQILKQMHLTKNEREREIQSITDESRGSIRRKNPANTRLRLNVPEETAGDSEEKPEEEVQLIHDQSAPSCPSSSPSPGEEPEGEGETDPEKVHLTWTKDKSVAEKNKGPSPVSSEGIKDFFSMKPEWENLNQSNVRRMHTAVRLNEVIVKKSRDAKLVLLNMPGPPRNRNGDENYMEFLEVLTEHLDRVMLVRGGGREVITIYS
Rad51 HR inh – human RAD51 strand exchange inhibitors, primary screen, biochemical, fluorescence; DNA repair protein RAD51 homolog 1 (Homo sapiens), Q06609; hRad51 DNA strand exchange, fluorescence dequenching; inhibition, % at 10 µM; actives 0.085% (n = 200,000);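 active = inhibition above 40% at the single screening dose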;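 also: 0% = DMSO control wells and 100% = blanks with heterologous ssDNA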
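Test system: preformed human Rad51 ssDNA filaments; also added: Donor/quencher-labelled 47-bp dsDNA substrate; doses: 10 µM final, single point; times: 37 °C 15-min filament assembly, 30-min compound preincubation, 15-min exchange; detection: FRET fluorescence dequenching, excitation 485 nm, emission 520 nm; read-out basis: Fluorescence-based percent inhibition, control- and blank-normalised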
Autophagy mod – autophagy modulators in MEF cells, primary screen, imaging, high-content, MEF GFP-LC3 | MEF GFP-LC3 puncta imaging; test concentration mostly 10 µM | calls only at 10 µM (by protocol) | actives 0.98% (n = 190,000);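 active = percentage of spot-positive cells more than 3 SD above its plate mean, without a fluorescence outlier flag or 80% toxicity; inconclusive = no clear call, values can overlap the other calls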;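 also: spot-positive cell cutoff set from DMSO-treated cells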
SKKanGAS inh – S. pyogenes SKKanGAS growth inhibitors in kanamycin, primary screen, streptokinase expression inhibitor project, SKKanGAS strain, BacTiter-Glo luminescence; AID 1662, 2009; actives 1.3% (n = 300,000); inhibition, % at 7.5 µM; 6 h;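 active = mean replicate score, as percent of positive control median, at least 50; inconclusive = mean below 50 but one replicate at or above 50; inactive = mean and every replicate below 50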;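 also: strain carries kanamycin resistance gene driven by streptokinase promoter and grows in 40 µg/ml kanamycin; loss of luminescence reflects streptokinase promoter inhibition or plain growth inhibition; 0% = median of DMSO wells and 100% = positive control at its reference dose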
WT yeast gro inh – growth inhibition of WT strain, primary screen, mitochondrial fusion inhibitor project, WT and mutant strains, chemical genetic | actives 2.1% (n = 190,000) | inhibition, % at 10 µM | AID 1362, 2008 | mitochondrial fusion phenotypic screen; in the data active = inhibition above about 58%; tested in S. cerevisiae
KCC2 sec1 – KCC2 modulators in sodium-free buffer, confirmation, cell-based, HEK293 KCC2, thallium flux, secondary assay; FluoZin2 fluorescence; hits give high values; normalised thallium flux (F/F0 slope) at 10 µM; shares compounds with KCC2 mod; actives 15% (n = 3,700);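 active = thallium flux slope above the same plate's solvent-only control mean plus 3 SD; inconclusive = the two replicate wells disagree; inactive = no significant difference from solvent-only control wells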
KCC2 bumet counter – thallium flux persisting under bumetanide in KCC2 cells, confirmation, counter-screen for KCC2 modulator project, cell-based, HEK293 KCC2, FluoZin2, secondary assay 3 | AID 1714, 2009 | normalized thallium flux at 10 µM | actives 49% (n = 3,700) | shares compounds with KCC2 mod | HEK293-KCC2 + bumetanide/ouabain; hits give high values;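 active = thallium entry rate above the same plate's blocked-transporter control wells by more than 3 SD; inconclusive = the two repeat wells disagree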;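 also: raw slope of fluorescence over initial fluorescence between 10 and 20 s after thallium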
KCC2 secondary2 – KCC2 modulators without ouabain present, confirmation, cell-based, HEK293 KCC2, thallium flux, FluoZin2, secondary assay 2. shares compounds with KCC2 mod. thallium flux FluoZin2 fluorescence; actives lie on both sides; F/F0 rise rate, 10–20 s post-thallium. normalized thallium flux at 10 µM. actives 23% (n = 3,700). AID 1715, 2009;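 active = thallium flux slope more than 3 SD above or below the plate's solvent-only control mean, mostly below; inconclusive = the two repeat wells disagreed; inactive = no significant shift from solvent-only controls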;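 also: raw slope with 0.1% DMSO as baseline and bumetanide as block control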
HEK293 Tl flux – thallium flux modulation in parental HEK cells, confirmation, counter-screen for KCC2 modulator project, cell-based, counterscreen 1. HEK293 parental cells, thallium flux FluoZin2, ouabain; baseline-ratio fluorescence slope, 10–20 s after thallium. shares compounds with KCC2 mod. thallium flux rate (normalised fluorescence) at 10 µM. actives 46% (n = 3,700);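 active = thallium flux rate significantly above the same plate's solvent-only control wells, beyond their mean plus 3 SD; inconclusive = the two replicate wells gave conflicting results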
KCC2 ouabain – KCC2 inhibitors and activators, ouabain retest, confirmation, HEK-KCC2 cells | shares compounds with KCC2 mod | HEK293-KCC2, thallium flux FluoZin2 fluorescence; bidirectional: low = inhibitor, high = activator | raw Tl+ flux slope (below DMSO = inhibition, above = activation) at 10 µM | actives 48% (n = 3,700);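 active = thallium flux slope beyond 3 SD from same-plate DMSO control mean in most replicates, usually higher, sometimes lower; inconclusive = repeat tests gave conflicting results; inactive = no significant difference from controls in most replicates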;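 also: slope of initial-normalized fluorescence between seconds 10 and 20 after thallium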
HEK293 Tl flux2 – native HEK Tl+ uptake effects, second counter-screen – HEK cells, counterscreen 2, counter-screen for KCC2 modulator project, confirmation. shares compounds with KCC2 mod. HEK293 parental, thallium flux FluoZin-2 fluorescence slope. thallium flux slope at 10 µM. actives 33% (n = 3,700);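 active = thallium flux slope above the same plate's solvent-control mean plus 3 SD in both duplicate wells; inconclusive = duplicate wells that disagreed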;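 also: run without ouabain in cells lacking the KCC2 cotransporter; slope of fluorescence scaled to its starting value between 10 and 20 s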
* = called active by the depositor; i = inactive; ? = inconclusive; . = not tested or not shown; + = active, no number. Hits are enriched below; roughly 4.2% of the tested compounds scored in any of these assays.

SMILES | Insulin prom up | KCC2 mod | Rad51 HR inh | Autophagy mod | SKKanGAS inh | WT yeast gro inh | KCC2 sec1 | KCC2 bumet counter | KCC2 secondary2 | HEK293 Tl flux | KCC2 ouabain | HEK293 Tl flux2
C/C(=N\NC(=O)c1ccc(Br)cc1)C1C(=O)c2ccccc2C1=O | 0.1 | -5.4* | 9 | i | 39 | 13 | 0.0059 | 0.0045 | 0.023* | 0.0086 | ? | 0.012
Cc1ccc(SCCNC(=O)/C=C/c2cccc([N+](=O)[O-])c2)cc1 | 0.04 | -4.5* | . | i | -6 | 17 | 0.0073 | 0.0047 | 0.035 | 0.0068 | 0.015* | 0.011
CC(C)c1ccc(NC(=O)CCN2C(=O)[C@@H]3Cc4ccccc4CN3C2=O)cc1 | . | . | . | . | 0 | . | . | . | . | . | . | .
O=C(Nc1nnc(SCCN2CCOCC2)s1)C1CC(=O)N(c2ccccc2)C1 (centres undefined) | . | . | . | . | -2 | . | . | . | . | . | . | .
CCOC(=O)c1cc2c(ccn2C)n1Cc1ccccc1C | -0.16 | -0.83 | -3 | i | 9 | 21 | . | . | . | . | . | .
O=C(CCN1C(=O)c2ccccc2S1(=O)=O)Nc1cccc2ccccc12 | 0.67 | -2.7 | 2 | i | 10 | 0 | . | . | . | . | . | .
Cc1cc(Br)ccc1OCC(=O)NNC(=O)c1cnccn1 | 0.08 | 8.8* | . | i | -12 | 13 | 0.017 | 0.027* | ? | 0.022* | 0.028* | 0.024*
S=c1[nH]nc(-c2ccccc2)n1/N=C/c1ccc(-c2ccccc2Cl)o1 | 0.1 | 6.8* | . | i | 5 | 58* | 0.008 | 0.014* | ? | 0.02* | 0.027* | 0.018*
O=C(Nc1cccnc1)c1ccc(COc2cc(Cl)ccc2Cl)o1 | -0.38 | -5.2* | 6 | i | -1 | 8 | 0.0063 | 0.0051 | ? | 0.0081 | 0.016* | 0.0099
Nc1c(C(=O)O)sc2nc(-c3ccccc3)cc(-c3ccc(F)cc3)c12 | 0.84 | -5.4* | -62 | . | 11 | . | 0.0089 | 0.012* | 0.028 | 0.0069 | 0.012* | 0.01
COC(=O)C(Cc1ccc(O)cc1)NC(=O)c1ccccc1OC (centres undefined) | 0.25 | -5.2* | -2 | i | 2 | -13 | 0.0089 | ? | 0.031 | 0.0085 | 0.018 | 0.011
Nc1cc(=O)nc(SCC(=O)Nc2ccccc2Cl)n1-c1ccccc1 | -0.18 | 1.3 | -8 | i | 1 | 14 | . | . | . | . | . | .
Cc1ccc(N(CC(=O)NCCSc2ccccn2)S(=O)(=O)c2ccc(F)cc2)cc1 | . | -4.2* | -8 | i | -2 | -5 | 0.0067 | 0.005 | 0.026* | 0.0069 | ? | 0.01
Cc1cccc(C(=O)Nc2cccc(C(=O)N3CCOCC3)c2)c1 | -0.1 | 4.3* | . | i | -11 | 4 | 0.017 | 0.0047 | 0.032 | 0.0078 | 0.018 | 0.01
CCCOC1CCCN(C(=O)c2cc(COc3ccc(F)c(F)c3)on2)C1 (centres undefined) | . | . | . | . | -5 | . | . | . | . | . | . | .
CCn1cc(C(=O)N[C@@H](CCSC)C(=O)NCCCN2CCOCC2)c(=O)c2cc3c(cc21)OCO3 | . | . | . | . | -1 | . | . | . | . | . | . | .
CCOC(=O)C1(Cc2cccc(Cl)c2)CCCN(C(=O)CN2C(=O)CSC2=O)C1 (centres undefined) | . | . | . | . | 2 | . | . | . | . | . | . | .
COc1ccc(NC(=O)C2CCCN(C(=O)Nc3ccc(F)cc3)C2)cc1OC (centres undefined) | . | . | . | . | 5 | . | . | . | . | . | . | .
CCOc1ccccc1CNC(=O)C1CCN(c2nc3ccccc3o2)CC1 | 1.6 | . | . | i | . | 6 | 0.017 | ? | ? | 0.007 | 0.014 | 0.0097
CC(=O)c1cccc(NC(=O)Nc2ccc(C(=O)N3CCCC3)cc2)c1 | . | 7.4* | 7 | i | 1 | 4 | ? | 0.0038 | 0.027 | 0.0064 | 0.016 | 0.0094
O=C(NNS(=O)(=O)c1ccc2ccccc2c1)C1CCN(Cc2ccccc2)CC1 | . | . | . | i | -5 | 4 | 0.0065 | 0.0046 | 0.026 | 0.007 | ? | 0.011
O=c1c2ccccc2[nH]c(=S)n1CCC1=CCCCC1 | -0.84 | 38* | -4 | i | 21 | -9 | ? | 0.082* | 0.048* | 0.032* | 0.043* | 0.026*
CCOC(CNC(=O)C(=O)Nc1cc2c3c(c1)CCN3C(=O)CC2)OCC | . | . | . | . | 2 | . | . | . | . | . | . | .
COc1ccccc1Oc1ncnc2c1cnn2-c1ccccc1 | 0.77 | -5* | 3 | i | 9 | 72 | ? | 0.0056 | 0.033 | 0.0036 | 0.015* | 0.011
CC(NC(=O)c1cc(-c2ccncc2)nc2ccc(Br)cc12)C1CCCO1 (centres undefined) | . | . | . | . | 10 | . | . | . | . | . | . | .
O=C(OC(C(=O)NC1CCCC1)c1ccncc1)C1=Cc2ccccc2OC1 (centres undefined) | -0.41 | -4.3* | 2 | i | -12 | 8 | 0.0078 | 0.007 | 0.03 | 0.0063 | 0.016* | 0.01
O=C(CNC(=O)/C(=C\c1ccc(F)cc1)NC(=O)c1ccccc1)OCc1ccccc1 | -0.41 | -2.2 | -7 | i | -18 | -4 | . | . | . | . | . | .
O=C1Nc2ccccc2Nc2ccc([N+](=O)[O-])cc21 | . | . | . | . | 10 | . | . | . | . | . | . | .
C/C(=N\NC(=O)c1ccc(Cl)c(Cl)c1)c1ccc(Br)s1 | 0.44 | 7.2* | 1 | i | 88* | 51 | 0.0075 | 0.009* | 0.036 | 0.022* | 0.025* | 0.017*

High-throughput results deposited in PubChem by several laboratories.
